Drawing on ChEMBL document CHEMBL1926552, “Design and synthesis of simplified taxol analogs based on the T-Taxol bioactive conformation” (Bioorg Med Chem, 2011), this text covers Activity, IC50 and solubility for nine compounds.

The species entered for data set [1] is Bos taurus. Briefly: Induction of bovine brain beta-tubulin polymerization at 60 uM using DAPI staining-based by fluorescence assay relative to control. The method in brief: (§1)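 Bovine brain tubulin was loaded with 5 mM GDP in PME buffer (100 mM Pipes, 1 mM MgSO4, 2 mM EGTA, pH 6.9), then gel-filtered into PMED (PME plus 0.1 mM GDP). Tubulin (8 µM, just below critical concentration) with 10 µM DAPI was equilibrated at 37 °C. Ligand (8 or 60 µM) in DMSO (10% v/v final) was added to start the reaction. Fluorescence (ex 360, em 450 nm) was read to steady state against a DMSO-only control.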

The species named for data set [2] is Bos taurus. Briefly: Induction of bovine brain alpha-tubulin polymerization at 60 uM using DAPI staining-based by fluorescence assay relative to control. In outline:
as §1

The species entered for data set [3] is Bos taurus. Description: Induction of bovine brain beta-tubulin assembly assessed as increase in formed microtubule concentration at 60 uM at 37 degC by absorption spectrophotometric analysis relative to control. In outline: (§2)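 Bovine brain tubulin, 15 µM final, in PMEG buffer (100 mM Pipes, 1 mM MgSO4, 2 mM EGTA, 1 mM GTP, pH 6.9), equilibrated to 37 °C and baseline recorded. Ligand (15 or 60 µM) added, and assembly followed as light scattering at OD 350 nm. The sample was then cooled to 4 °C to follow disassembly. DMSO was 10% v/v final; the control had tubulin plus DMSO only.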

Data set [4] has as its system A2780. Description: Antiproliferative activity against human A2780 cells after 2 days by alamar blue assay. In kind it is functional, cell-based. The conditions noted are these: A2780, 48 h.
Data set [5] can be described thus: Solubility of the compound in buffer containing 10% DMSO. The data set is classed as physicochemical.
The species named for data set [6] is Bos taurus. Description: Induction of bovine brain alpha-tubulin assembly assessed as prevention of temperature-induced microtubule disassembly at 60 uM at 4 degC by absorption spectrophotometric analysis relative to control. The method in brief:
as §2

The species named for data set [7] is Bos taurus. Description: Induction of bovine brain alpha-tubulin assembly assessed as increase in formed microtubule concentration at 60 uM at 37 degC by absorption spectrophotometric analysis relative to control. In outline: as §2
The species named for data set [8] is Bos taurus. Description: Induction of bovine brain beta-tubulin assembly assessed as prevention of temperature-induced microtubule disassembly at 60 uM at 4 degC by absorption spectrophotometric analysis relative to control. In outline: as §2
For data set [9], the species on record is Bos taurus. Description: Induction of bovine brain beta-tubulin assembly assessed as increase in formed microtubule concentration at 15 uM at 37 degC by absorption spectrophotometric analysis relative to control. In outline: as §2
Data set [10] is filed under the species Bos taurus. Briefly: Induction of bovine brain alpha-tubulin assembly assessed as increase in formed microtubule concentration at 15 uM at 37 degC by absorption spectrophotometric analysis relative to control. The method in brief:
as §2

The species named for data set [11] is Bos taurus. Briefly: Induction of bovine brain alpha-tubulin assembly assessed as prevention of temperature-induced microtubule disassembly at 15 uM at 4 degC by absorption spectrophotometric analysis relative to control. In outline: as §2
The species named for data set [12] is Bos taurus. Briefly: Induction of bovine brain alpha-tubulin polymerization at 8 uM using DAPI staining-based by fluorescence assay relative to control. In outline: as §1
For data set [13], the species on record is Bos taurus. Description: Induction of bovine brain beta-tubulin polymerization at 8 uM using DAPI staining-based by fluorescence assay relative to control. In outline:
as §1

Data set [14] is filed under the species Bos taurus. Briefly: Induction of bovine brain beta-tubulin assembly assessed as prevention of temperature-induced microtubule disassembly at 15 uM at 4 degC by absorption spectrophotometric analysis relative to control. The method in brief:
as §2

In brackets after ≈: the same amount, converted by molar mass. Activity calls are given as the source filed them. The calls are words filed in the database; no cut-off is given here.

What is called IC50 is the concentration that gives 50% inhibition. Low readings indicate greater potency, high ones weaker potency. Usually solubility stands for the concentration that dissolves in the medium under given conditions. Low readings indicate a poorly soluble substance, high ones a readily soluble substance. `C=CCOc1cccc2c1[C@H](OC(=O)c1ccccc1)[C@@H]1C[C@H](OC(=O)[C@H](O)[C@@H](NC(=O)c3ccccc3)c3ccccc3CC=C)CN1C2`: the result in data set [1] and in data set [2] was inactive. For the same compound, the result in data set [3], in data set [6], in [7] and in [8] was Active. The IC50 in [4] was determined as 4.7 µM. The compound further registered a solubility in data set [5] of 60 µM (≈ 40.4 µg/mL).
`O=C(N[C@H]1c2ccccc2C/C=C/COc2cccc3c2[C@H](OC(=O)c2ccccc2)[C@@H]2C[C@@H](CN2C3)OC(=O)[C@@H]1O)c1ccccc1`: the outcome in data set [1] and in [2] was inactive. Moreover, the result in data set [3], in [6], in [7] and in data set [8] was Active. For the same compound, the IC50 in data set [4] is 4 µM. Besides, the solubility in [5] worked out at 60 µM (≈ 38.7 µg/mL).
Turning to `O=C(N[C@H]1c2ccccc2C/C=C/COc2cccc3c2[C@@H](OC(=O)c2ccccc2)[C@@H]2C[C@@H](CN2C3)OC(=O)[C@@H]1O)c1ccccc1`, the result in data set [1] and in [2] was inactive. Besides, the result in [3], in [6], in [7] and in data set [8] was Active. This compound registered an IC50 in data set [4] of 5.1 µM. In data set [5], the concentration in solution (solubility) came to 60 µM (≈ 38.7 µg/mL).
On to `O=C(N[C@H]1c2ccccc2OCC/C=C/COc2cccc3c2[C@H](OC(=O)c2ccccc2)[C@@H]2C[C@@H](CN2C3)OC(=O)[C@@H]1O)c1ccccc1`, for which the result in [1] and in data set [2] was inactive. For the same compound, the outcome in [3], in data set [6], in [7] and in data set [8] was Active. It took 4.5 µM to reach half-maximal inhibition in data set [4] (IC50). The same compound came in with a solubility in data set [5] of 60 µM (≈ 40.5 µg/mL).
With `C=CCCOc1ccccc1[C@H](NC(=O)c1ccccc1)[C@@H](O)C(=O)O[C@H]1C[C@H]2[C@@H](OC(=O)c3ccccc3)c3c(cccc3OCC=C)CN2C1`, the result in data set [1] and in data set [2] was inactive. Further, the result in data set [3], in data set [6], in data set [7] and in data set [8] was Active. The compound also had an IC50 in data set [4] of 5.8 µM. For the same compound, in data set [5], the concentration in solution (solubility) was 60 µM (≈ 42.2 µg/mL).
On to `O=C(N[C@H]1c2ccccc2OC/C=C/COc2cccc3c2[C@H](OC(=O)c2ccccc2)[C@@H]2C[C@@H](CN2C3)OC(=O)[C@@H]1O)c1ccccc1`, for which the result in data set [1] and in [2] was inactive. The outcome in data set [3], in data set [6], in data set [7] and in data set [8] was Active. Also, the midpoint of inhibition in [4], the IC50, lay at 4.1 µM. The solubility in data set [5] came out at 60 µM (≈ 39.6 µg/mL).
Turning to `CC(=O)O[C@H]1C(=O)[C@@]2(C)[C@H]([C@H](OC(=O)c3ccccc3)[C@]3(O)C[C@H](OC(=O)[C@H](O)[C@@H](NC(=O)c4ccccc4)c4ccccc4)C(C)=C1C3(C)C)[C@]1(OC(C)=O)CO[C@@H]1C[C@@H]2O`, the outcome in [9], in data set [10], in data set [11] and in data set [14] was Active. The outcome in [12] and in [13] was inactive.
For the compound `C=CCOc1cccc2c1[C@@H](OC(=O)c1ccccc1)[C@@H]1C[C@H](OC(=O)[C@H](O)[C@@H](NC(=O)c3ccccc3)c3ccccc3CC=C)CN1C2`, the outcome in data set [1] and in [2] was inactive. Also, the result in [3], in data set [6], in [7] and in [8] was Active. The IC50 in data set [4] was 23.8 µM. In data set [5], this compound registered a solubility of 60 µM (≈ 40.4 µg/mL).
Regarding `C=CCOc1ccccc1[C@H](NC(=O)c1ccccc1)[C@@H](O)C(=O)O[C@H]1C[C@H]2[C@@H](OC(=O)c3ccccc3)c3c(cccc3OCC=C)CN2C1`, the result in data set [1] and in data set [2] was inactive. Also, the result in [3], in data set [6], in data set [7] and in data set [8] was Active. The compound also registered an IC50 in data set [4] of 8.3 µM. This compound came in with a solubility in [5] of 60 µM (≈ 41.3 µg/mL).
